Test results published in ChEMBL document CHEMBL1681706, “Design and synthesis of novel CCR2 antagonists: investigation of non-aryl/heteroaryl binding motifs” (Bioorg Med Chem Lett, 2011).
pIC50: −log10 of the molar value.

What was measured:
[1] = biological target: T1, C-C chemokine receptor type 2 (Homo sapiens, UniProt P41597); test: Displacement of [125I]MCP1 from human CCR2 at 0.30 uM preincubated 30 mins by human whole cell binding assay
Target sequence in this assay (P41597 whole entry, looked up): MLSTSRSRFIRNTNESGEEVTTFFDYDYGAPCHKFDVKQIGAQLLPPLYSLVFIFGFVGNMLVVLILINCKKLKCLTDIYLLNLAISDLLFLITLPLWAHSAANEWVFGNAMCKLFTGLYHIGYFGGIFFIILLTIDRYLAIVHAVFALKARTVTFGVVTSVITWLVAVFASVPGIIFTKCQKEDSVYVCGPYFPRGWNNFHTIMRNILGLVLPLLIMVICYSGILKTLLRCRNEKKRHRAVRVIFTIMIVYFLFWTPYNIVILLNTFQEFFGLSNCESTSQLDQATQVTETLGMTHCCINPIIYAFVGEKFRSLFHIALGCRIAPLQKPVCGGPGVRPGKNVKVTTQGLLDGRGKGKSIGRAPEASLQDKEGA

[2] = Half life in human liver microsomes at 1 uM; assay type: ADME, Microsome
How it was run: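 Human liver microsome stability test, read out as half-life (t1/2, min) after a single low dose of compound.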

[3] = biological target: hERG (KCNH2) (Homo sapiens, UniProt Q12809); test: Displacement of dofetilide from human ERG at 10 uM; settings: probe dofetilide
How it was run: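 hERG dofetilide assay, read out as percent inhibition at a single concentration of test compound.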

[4] = biological target: T1, C-C chemokine receptor type 2; test: Displacement of [125I]MCP1 from human CCR2 preincubated 30 mins by human whole cell binding assay
How it was run: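 Whole cell binding to human CCR2, with a 30 min preincubation with compound.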
Target sequence in this assay (P41597 whole entry): as the sequence (P41597 whole entry, looked up) above

[5] = Apparent permeability from basolateral to apical side of MDCK cells; assay type: ADME, cell-based, Canis lupus familiaris; settings: dog
[6] = Efflux ratio of permeability from basolateral to apical over apical to basolateral side of MDCK cells; assay type: ADME, cell-based, Canis lupus familiaris; settings: dog
[7] = Apparent permeability from apical to basolateral side of MDCK cells; assay type: ADME, cell-based, Canis lupus familiaris; settings: dog
[8] = biological target: T1, C-C chemokine receptor type 2; test: Displacement of [125I]MCP1 from human CCR2 preincubated 1 hrs by human whole cell binding assay
How it was run: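 Human CCR2 whole cell binding, with compound preincubated for 1 h before the binding read-out.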
Target sequence in this assay (P41597 whole entry): as the sequence (P41597 whole entry, looked up) above

[9] = biological target: T1, C-C chemokine receptor type 2; test: Displacement of [125I]MCP1 from human CCR2 at 0.30 uM preincubated 1 hr by human whole cell binding assay
Target sequence in this assay (P41597 whole entry, looked up): as above

[10] = biological target: T1, C-C chemokine receptor type 2; test: Displacement of [125I]MCP1 from human CCR2 at 0.30 uM by human whole cell binding assay
Target sequence in this assay (P41597 whole entry, looked up): as above

Chain of hERG (KCNH2) (Q12809 whole entry): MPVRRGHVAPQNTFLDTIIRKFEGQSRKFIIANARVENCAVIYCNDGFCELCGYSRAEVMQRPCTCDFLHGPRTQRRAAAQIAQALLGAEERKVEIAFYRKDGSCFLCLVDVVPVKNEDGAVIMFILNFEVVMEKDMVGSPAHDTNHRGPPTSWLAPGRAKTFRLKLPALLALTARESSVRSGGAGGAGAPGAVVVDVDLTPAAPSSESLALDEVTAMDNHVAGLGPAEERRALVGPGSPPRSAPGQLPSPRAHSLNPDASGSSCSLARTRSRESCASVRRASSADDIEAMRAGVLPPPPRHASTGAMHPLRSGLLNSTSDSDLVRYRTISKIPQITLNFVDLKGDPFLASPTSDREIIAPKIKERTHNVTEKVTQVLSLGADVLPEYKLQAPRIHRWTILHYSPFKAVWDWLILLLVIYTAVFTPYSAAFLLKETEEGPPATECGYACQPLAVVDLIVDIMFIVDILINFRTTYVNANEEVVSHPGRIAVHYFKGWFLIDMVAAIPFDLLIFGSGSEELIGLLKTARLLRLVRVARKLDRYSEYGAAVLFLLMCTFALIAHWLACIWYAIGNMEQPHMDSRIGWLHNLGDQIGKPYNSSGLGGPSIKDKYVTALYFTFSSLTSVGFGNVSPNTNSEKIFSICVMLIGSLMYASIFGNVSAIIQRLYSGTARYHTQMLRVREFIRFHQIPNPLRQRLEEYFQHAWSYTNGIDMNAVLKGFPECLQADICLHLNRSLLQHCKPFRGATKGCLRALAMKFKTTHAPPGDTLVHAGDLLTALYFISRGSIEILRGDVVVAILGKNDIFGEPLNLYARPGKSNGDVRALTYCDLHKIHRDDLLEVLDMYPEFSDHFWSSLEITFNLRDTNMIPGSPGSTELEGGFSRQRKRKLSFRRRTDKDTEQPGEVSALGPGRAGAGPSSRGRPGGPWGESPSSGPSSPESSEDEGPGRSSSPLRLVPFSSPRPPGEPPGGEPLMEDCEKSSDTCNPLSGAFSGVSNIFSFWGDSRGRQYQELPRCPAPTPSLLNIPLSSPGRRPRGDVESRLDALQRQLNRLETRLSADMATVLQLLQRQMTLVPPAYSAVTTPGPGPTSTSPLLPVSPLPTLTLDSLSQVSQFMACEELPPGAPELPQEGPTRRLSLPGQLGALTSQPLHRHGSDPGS

| SMILES | half-life at 1 µM [2] [h] | inhibition at 10 µM [3] [%] | pIC50 [4] | pIC50 [8] | further results |
| --- | --- | --- | --- | --- | --- |
| CC(=O)N1C[C@@H]2C[C@H]1CN2C(=O)[C@@]1(C(C)C)CC[C@@H](NC2CCOCC2)C1 | > 2 | 0 |  |  | Activity [1]: 1% |
| CC(C)[C@]1(C(=O)N2C[C@@H]3C[C@H]2CN3C(=O)C2CCCCC2)CC[C@@H](NC2CCOCC2F)C1 (stereo partly specified) | 0.917 | 0 | 7.82 |  |  |
| CC(CC(=O)N1C[C@@H]2C[C@H]1CN2C(=O)[C@@]1(C(C)C)CC[C@@H](NC2CCOCC2F)C1)C(F)(F)F (stereo partly specified) | > 2 | 0 | 7.89 |  | Papp B→A [5]: 10.2 ×10⁻⁶ cm/s; efflux ratio [6]: 0.8; Papp A→B [7]: 11.8 ×10⁻⁶ cm/s |
| CC(C)COC(=O)N1C[C@@H]2C[C@H]1CN2C(=O)[C@@]1(C(C)C)CC[C@@H](NC2CCOCC2F)C1 (stereo partly specified) | 0.467 | 0 | 8.37 |  |  |
| CC(C)[C@]1(C(=O)N2C[C@@H]3C[C@H]2CN3C(=O)N2CCCCC2)CC[C@@H](NC2CCOCC2F)C1 (stereo partly specified) |  | 0 | 7.12 |  |  |
| CO[C@@H]1COCC[C@@H]1N[C@@H]1CC[C@@](C(=O)N2C[C@@H]3C[C@H]2CN3C(=O)c2ccccc2)(C(C)C)C1 | 1.57 | 7.8 | 7.92 | 8.19 |  |
| CC(C)C(=O)N1C[C@@H]2C[C@H]1CN2C(=O)[C@@]1(C(C)C)CC[C@@H](NC2CCOCC2)C1 | > 2 | 3.7 |  |  | Activity [1]: 40% |
| CC(C)[C@]1(C(=O)N2C[C@@H]3C[C@H]2CN3C(=O)OC2CCCC2)CC[C@@H](NC2CCOCC2F)C1 (stereo partly specified) | 0.283 | 0 | 8.51 |  |  |
| CC(C)[C@]1(C(=O)N2C[C@@H]3C[C@H]2CN3C(=O)OC(C)(C)C)CC[C@@H](NC2CCOCC2F)C1 (stereo partly specified) | 0.62 | 6 |  | 8.38 |  |
| CC(C)[C@]1(C(=O)N2C[C@@H]3C[C@H]2CN3C(=O)OC(C)(C)C)CC[C@@H](NC2CCOCC2)C1 | > 2 | 4.8 |  | 8.30 |  |
| CC(C)[C@]1(C(=O)N2C[C@@H]3C[C@H]2CN3C(=O)C2CC2)CC[C@@H](NC2CCOCC2)C1 | > 2 | 2.3 | 6.89 |  |  |
| CC(C)[C@]1(C(=O)N2C[C@@H]3C[C@H]2CN3C(=O)C2CCOCC2)CC[C@@H](NC2CCOCC2)C1 | > 2 | 0 |  |  | Activity [1]: 46% |
| CC(OC(=O)N1C[C@@H]2C[C@H]1CN2C(=O)[C@@]1(C(C)C)CC[C@@H](NC2CCOCC2)C1)C(F)(F)F (stereo partly specified) | 1.3 | 2 | 8.46 |  |  |
| CO[C@@H]1COCC[C@@H]1N[C@@H]1CC[C@@](C(=O)N2C[C@@H]3C[C@H]2CN3C(=O)C(C)(C)C)(C(C)C)C1 | > 2 | 6 |  |  | Activity [9]: 40% |
| CO[C@@H]1COCC[C@@H]1N[C@@H]1CC[C@@](C(=O)N2C[C@@H]3C[C@H]2CN3C(=O)CC(C)(C)C)(C(C)C)C1 | > 2 | 0 | 7.62 | 7.77 |  |
| CC(CC(=O)N1C[C@@H]2C[C@H]1CN2C(=O)[C@@]1(C(C)C)CC[C@@H](NC2CCOCC2)C1)C(F)(F)F (stereo partly specified) | > 2 | 5 | 7.89 |  |  |
| CC(C)[C@]1(C(=O)N2C[C@@H]3C[C@H]2CN3C(=O)CC2CCCC2)CC[C@@H](NC2CCOCC2F)C1 (stereo partly specified) | 0.8 | 3 | 7.83 |  |  |
| CO[C@@H]1COCC[C@@H]1N[C@@H]1CC[C@@](C(=O)N2C[C@@H]3C[C@H]2CN3C(=O)OC(C)(C)C)(C(C)C)C1 | > 2 | 0 |  | 8.54 |  |

| SMILES | half-life at 1 µM [2] [h] | inhibition at 10 µM [3] [%] | pIC50 [4] | pIC50 [8] | further results |
| --- | --- | --- | --- | --- | --- |
| CC(C)[C@]1(C(=O)N2C[C@@H]3C[C@H]2CN3C(=O)C2CCCC2)CC[C@@H](NC2CCOCC2F)C1 (stereo partly specified) | > 2 | 3 | 7.86 |  |  |
| CC(C)[C@]1(C(=O)N2C[C@@H]3C[C@H]2CN3C(=O)C2CCC2)CC[C@@H](NC2CCOCC2)C1 | > 2 | 6 |  | 7.49 |  |
| CC(C)[C@]1(C(=O)N2C[C@@H]3C[C@H]2CN3C(=O)CCC(F)(F)F)CC[C@@H](NC2CCOCC2)C1 | > 2 | 1 | 7.84 |  |  |
| CC(C)[C@]1(C(=O)N2C[C@@H]3C[C@H]2CN3C(=O)CC(C)(C)C)CC[C@@H](NC2CCOCC2)C1 | > 2 | 5.7 |  | 7.43 |  |
| CC(C)[C@]1(C(=O)N2C[C@@H]3C[C@H]2CN3C(=O)C2CCCC2)CC[C@@H](NC2CCOCC2)C1 | > 2 | 2 |  | 7.91 |  |
| CC(C)[C@]1(C(=O)N2CCN(C(=O)OC(C)(C)C)CC2)CC[C@@H](NC2CCOCC2)C1 |  |  |  |  | Activity [10]: 24% |
| CO[C@@H]1COCC[C@@H]1N[C@@H]1CC[C@@](C(=O)N2C[C@@H]3C[C@H]2CN3C(=O)C2CCCC2)(C(C)C)C1 | > 2 | 6.7 | 7.95 | 8.07 |  |
| CC(C)[C@]1(C(=O)N2C[C@@H]3C[C@H]2CN3C(=O)NC(C)(C)C)CC[C@@H](NC2CCOCC2F)C1 (stereo partly specified) | 1.77 | 0 | 7.55 |  |  |
| CC(C)[C@]1(C(=O)N2C[C@@H]3C[C@H]2CN3C(=O)CC(C)(C)C)CC[C@@H](NC2CCOCC2F)C1 (stereo partly specified) | 1.27 | 0 | 7.40 |  |  |
| CCC(=O)N1C[C@@H]2C[C@H]1CN2C(=O)[C@@]1(C(C)C)CC[C@@H](NC2CCOCC2)C1 | > 2 | 6 |  |  | Activity [1]: 28% |
| CC(OC(=O)N1C[C@@H]2C[C@H]1CN2C(=O)[C@@]1(C(C)C)CC[C@@H](NC2CCOCC2F)C1)C(F)(F)F (stereo partly specified) | 0.433 | 3 | 8.49 |  |  |
| CC(C)[C@]1(C(=O)N2C[C@@H]3C[C@H]2CN3C(=O)c2ccccc2)CC[C@@H](NC2CCOCC2F)C1 (stereo partly specified) |  | 0 | 7.76 |  |  |
| CC(C)[C@]1(C(=O)N2C[C@@H]3C[C@H]2CN3C(=O)CCC(F)(F)F)CC[C@@H](NC2CCOCC2F)C1 (stereo partly specified) | > 2 | 5 | 7.76 |  | Papp B→A [5]: 5.3 ×10⁻⁶ cm/s; efflux ratio [6]: 0.6; Papp A→B [7]: 8.35 ×10⁻⁶ cm/s |
| CO[C@@H]1COCC[C@@H]1N[C@@H]1CC[C@@](C(=O)N2C[C@@H]3C[C@H]2CN3C(=O)C2CCC2)(C(C)C)C1 | > 2 | 4 |  | 7.93 |  |
| CC(C)[C@]1(C(=O)N2C[C@@H]3C[C@H]2CN3C(=O)C(C)(C)C)CC[C@@H](NC2CCOCC2)C1 | > 2 | 2 |  |  | Activity [1]: 23% |
| CC(C)[C@]1(C(=O)N2C[C@@H]3C[C@H]2CN3C(=O)C2CCCCC2)CC[C@@H](NC2CCOCC2)C1 | 1.55 | 4 | 7.94 |  |  |
| CC(C)[C@]1(C(=O)N2C[C@@H]3C[C@H]2CN3C(=O)C2CCC2)CC[C@@H](NC2CCOCC2F)C1 (stereo partly specified) | 0.35 | 17 | 7.42 |  |  |
| CO[C@@H]1COCC[C@@H]1N[C@@H]1CC[C@@](C(=O)N2CCN(C(=O)OC(C)(C)C)CC2)(C(C)C)C1 |  |  |  | 6.60 |  |
